Test results as given in ChEMBL document CHEMBL4020701, “A strategy for dual inhibition of the proteasome and fatty acid synthase with belactosin C-orlistat hybrids” (Bioorg Med Chem, 2017).

What was measured:
Fatty acid synthase [1] = target: T1, Fatty acid synthase (Homo sapiens, UniProt P49327); assay: Inhibition of human FAS thioster domain preincubated for 30 mins followed by 4-methylumbelliferyl heptanoate substrate addition measured every 5 mins for 60 mins by fluorescence assay
Target sequence in this assay (P49327 whole entry, the tested form may be a part): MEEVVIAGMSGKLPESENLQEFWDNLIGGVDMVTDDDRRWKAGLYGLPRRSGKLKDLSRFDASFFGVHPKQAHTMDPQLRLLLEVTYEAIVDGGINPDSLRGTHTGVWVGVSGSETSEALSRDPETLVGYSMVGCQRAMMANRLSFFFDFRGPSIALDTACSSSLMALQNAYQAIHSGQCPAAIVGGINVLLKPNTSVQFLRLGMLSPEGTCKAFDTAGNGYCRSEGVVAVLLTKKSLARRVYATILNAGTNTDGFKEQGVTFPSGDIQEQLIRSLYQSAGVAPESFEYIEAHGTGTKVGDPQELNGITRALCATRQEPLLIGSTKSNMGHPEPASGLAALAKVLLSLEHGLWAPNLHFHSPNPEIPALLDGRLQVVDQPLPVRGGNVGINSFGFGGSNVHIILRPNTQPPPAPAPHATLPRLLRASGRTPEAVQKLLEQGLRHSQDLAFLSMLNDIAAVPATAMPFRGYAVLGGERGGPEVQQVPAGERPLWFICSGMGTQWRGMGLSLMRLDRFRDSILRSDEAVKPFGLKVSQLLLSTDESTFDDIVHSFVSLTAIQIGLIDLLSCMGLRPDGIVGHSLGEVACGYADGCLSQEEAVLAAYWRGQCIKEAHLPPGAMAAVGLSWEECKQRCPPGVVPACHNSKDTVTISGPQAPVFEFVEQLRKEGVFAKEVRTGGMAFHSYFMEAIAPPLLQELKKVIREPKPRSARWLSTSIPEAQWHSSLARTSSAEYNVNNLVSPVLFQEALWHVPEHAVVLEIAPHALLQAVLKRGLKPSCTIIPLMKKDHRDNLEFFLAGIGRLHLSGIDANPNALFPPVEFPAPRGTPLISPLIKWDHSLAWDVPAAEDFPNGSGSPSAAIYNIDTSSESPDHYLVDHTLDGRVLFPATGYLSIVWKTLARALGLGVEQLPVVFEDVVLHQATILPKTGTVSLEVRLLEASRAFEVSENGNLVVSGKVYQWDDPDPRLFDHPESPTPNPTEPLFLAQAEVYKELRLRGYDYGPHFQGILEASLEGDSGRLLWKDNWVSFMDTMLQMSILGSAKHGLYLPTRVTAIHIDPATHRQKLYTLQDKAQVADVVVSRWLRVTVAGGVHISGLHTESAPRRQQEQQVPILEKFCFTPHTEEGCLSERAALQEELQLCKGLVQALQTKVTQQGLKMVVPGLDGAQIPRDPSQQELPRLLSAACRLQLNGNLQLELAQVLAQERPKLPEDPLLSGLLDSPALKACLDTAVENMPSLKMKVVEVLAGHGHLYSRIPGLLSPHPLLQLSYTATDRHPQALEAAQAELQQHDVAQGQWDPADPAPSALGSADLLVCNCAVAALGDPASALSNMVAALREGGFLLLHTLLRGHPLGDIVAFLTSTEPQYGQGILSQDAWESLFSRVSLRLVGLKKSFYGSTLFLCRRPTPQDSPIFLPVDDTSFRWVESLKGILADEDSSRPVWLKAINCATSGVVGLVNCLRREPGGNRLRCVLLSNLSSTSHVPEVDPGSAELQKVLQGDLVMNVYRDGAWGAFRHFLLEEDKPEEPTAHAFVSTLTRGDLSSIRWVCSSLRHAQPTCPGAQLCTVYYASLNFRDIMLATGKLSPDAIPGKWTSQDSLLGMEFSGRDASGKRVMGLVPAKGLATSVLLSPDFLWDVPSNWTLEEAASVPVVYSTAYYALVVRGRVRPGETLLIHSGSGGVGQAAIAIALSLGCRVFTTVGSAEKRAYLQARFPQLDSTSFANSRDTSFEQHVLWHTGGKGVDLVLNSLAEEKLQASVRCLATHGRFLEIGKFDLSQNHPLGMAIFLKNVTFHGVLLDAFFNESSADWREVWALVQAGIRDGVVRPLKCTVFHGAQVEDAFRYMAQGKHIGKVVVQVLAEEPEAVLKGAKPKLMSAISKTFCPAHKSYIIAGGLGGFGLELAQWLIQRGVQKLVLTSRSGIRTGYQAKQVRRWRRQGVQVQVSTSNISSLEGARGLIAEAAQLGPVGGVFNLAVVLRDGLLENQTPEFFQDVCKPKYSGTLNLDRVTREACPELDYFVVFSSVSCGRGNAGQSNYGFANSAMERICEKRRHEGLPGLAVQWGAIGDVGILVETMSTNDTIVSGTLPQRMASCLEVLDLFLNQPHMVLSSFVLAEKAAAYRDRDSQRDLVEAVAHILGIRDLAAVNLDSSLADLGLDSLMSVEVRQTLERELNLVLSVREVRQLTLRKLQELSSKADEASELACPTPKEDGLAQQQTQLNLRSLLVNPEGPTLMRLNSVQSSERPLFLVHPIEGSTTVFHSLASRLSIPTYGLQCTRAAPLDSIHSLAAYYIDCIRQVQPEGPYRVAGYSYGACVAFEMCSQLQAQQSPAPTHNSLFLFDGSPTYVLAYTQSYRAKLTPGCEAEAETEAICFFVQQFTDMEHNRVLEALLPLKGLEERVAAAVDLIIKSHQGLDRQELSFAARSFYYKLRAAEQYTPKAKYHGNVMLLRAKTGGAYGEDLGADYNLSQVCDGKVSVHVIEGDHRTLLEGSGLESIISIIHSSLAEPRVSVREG

[2] = target: T2, Proteasome Macropain subunit MB1 (Homo sapiens, UniProt P28074); assay: Inhibition of chymotrypsin-like activity of 20S proteasome in human red blood cells pretreated for 20 mins followed by Suc-Leu-Leu-Val-Tyr-AMC substrate addition by fluorescence assay; type: cell-based
T2 sequence (P28074 whole entry): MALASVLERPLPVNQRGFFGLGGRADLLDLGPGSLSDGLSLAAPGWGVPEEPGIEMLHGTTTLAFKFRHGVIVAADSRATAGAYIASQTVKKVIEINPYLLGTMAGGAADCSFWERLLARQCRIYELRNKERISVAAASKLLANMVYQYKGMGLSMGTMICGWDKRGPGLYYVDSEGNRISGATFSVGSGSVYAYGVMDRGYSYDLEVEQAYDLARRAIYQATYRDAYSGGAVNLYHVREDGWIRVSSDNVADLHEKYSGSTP
Procedure, shortened: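 20S proteasome (50 ng) from human erythrocytes, preincubated 20 min at 37 °C in 20 mM Tris pH 7.5 with inhibitor series. AMC substrate then added: 10 µM Suc-LLVY for chymotrypsin-like, 20 µM Boc-LRR for trypsin-like, 20 µM Z-LLE for caspase-like. Hydrolysis followed at 360/460 nm for 600 s; the linear rate was fitted to a four-parameter curve for IC50. Triplicate.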

Fatty acid synthase [3] = target: T1, Fatty acid synthase; assay: Inhibition of FAS thioster domain (unknown origin)
Procedure, shortened: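 Human FAS-TE (500 nM) in 100 mM Tris-HCl, 50 mM NaCl, pH 7.4, preincubated 30 min at 37 °C with compound (0.32–100 µM and/or 0.08–10 µM final, DMSO). Reaction started with 4-methylumbelliferyl heptanoate. Fluorescence (350/450 nm) read every 5 min for 60 min, substrate-only background. IC50 by four-parameter fit; triplicate.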
Target sequence in this assay (P49327 whole entry, the tested form may be a part): as the sequence (P49327 whole entry, the tested form may be a part) above

[4] = Half life in DMEM medium at 5 uM in absence of 5% FBS by HPLC method; type: physicochemical
Procedure, shortened: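 Compound diluted from DMSO stock to 5 µM final in DMEM (pH 7.5) and held at 37 °C under 5% CO2. Aliquots taken at intervals and quenched with pH 2.0 phosphate buffer. Remaining β-lactone quantified by C18 HPLC integration against initial compound. Run in triplicate.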

[5] = Half life in DMEM medium at 5 uM in presence of 5% FBS by HPLC method; type: physicochemical; conditions: cattle
Procedure, shortened: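 Compound at 5 µM final in DMEM with 5% FBS at 37 °C, 5% CO2. Aliquots quenched with pH 2.0 phosphate buffer plus acetonitrile and vortexed to precipitate serum protein. Clear supernatant analysed by C18 HPLC as % β-lactone remaining versus initial. Triplicate.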

HeLa = assay: Cytotoxicity against human HeLa cells assessed as reduction in cell viability after 24 hrs by MTT assay; type: functional, cell-based
Procedure, shortened: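 HeLa cells grown in DMEM with 10% FBS were seeded at 5000/well and left overnight. MTT was then added for 4 h, the formazan dissolved in DMSO and A570 read. IC50 came from dose-response curves; mean ± SEM of three independent experiments.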

Fatty acid synthase [6] = target: T1, Fatty acid synthase; assay: Competitive inhibition of human FAS thioster domain in MCF cells preincubated for 30 mins followed by TAMRA-N3 labelled (S)-4-ethynylbenzyl 2-((S)-2-(benzyloxycarbonylamino)-6-((2R,3S)-3-hexyl-4-oxooxetane-2-carboxamido)hexanamido)propanoate probe addition after 30 mins […]; type: cell-based
Procedure, shortened: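 MCF-7 cells at 80–90% confluency in serum-free medium, pre-incubated 30 min at 37 °C with competitor (10 → 100 µM, 1–10-fold excess over probe; DMSO ≤0.1%). Alkyne probe then added at 10 µM final for 30 min. Cells lysed in NP-40/deoxycholate, protein normalized by BCA, clicked to TAMRA-N3 (CuSO4/TCEP/TBTA, 1–1.5 h RT), resolved by SDS-PAGE, read by in-gel fluorescence.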
Target sequence in this assay (P49327 whole entry, looked up, the tested form may be a part): as the sequence (P49327 whole entry, the tested form may be a part) above

**Q.** What does the source list for `CCCCCC[C@H]1C(=O)O[C@@H]1C(=O)NCCCC[C@H](NC(=O)OCc1ccccc1)C(=O)N[C@@H](C)C(=O)OCc1ccccc1`?
**A.** IC50 (Fatty acid synthase [1]): 12.6 µM; IC50 [2]: 2.71 µM

**Q.** With `CCCCCC[C@@H]1C(=O)O[C@H]1C(=O)NCCCC[C@@H]1NC(=O)N([C@@H](C)C(=O)OCc2ccccc2)C1=O` as the compound, how does the IC50 (Fatty acid synthase [1]) read?
**A.** Its IC50 is 5.55 µM.

**Q.** And the IC50 [2]?
**A.** Its IC50 is 0.51 µM.

**Q.** For `CCCCCC[C@@H]1C(=O)O[C@H]1C(=O)NCCC[C@H](NC(=O)[C@H](C)NC(=O)OCc1ccccc1)C(=O)OCc1ccccc1`, which IC50 (Fatty acid synthase [1]) is on record?
**A.** Its IC50 is 4.35 µM.

**Q.** What about the IC50 (Fatty acid synthase [3]) of the same compound?
**A.** The IC50 was 0.16 to 4 µM.

**Q.** And the IC50 [2]?
**A.** The IC50 was 0.7 µM.

**Q.** For `CCCCCC[C@@]1(C)C(=O)O[C@H]1C(=O)NCCCC[C@H](NC(=O)[C@H](C)NC(=O)OCc1ccccc1)C(=O)OCc1ccccc1`, which IC50 (Fatty acid synthase [1]) is on record?
**A.** Its IC50 is 1.19 µM.

**Q.** For `CCCCCCCCCCC[C@@H](C[C@@H]1OC(=O)[C@H]1CCCCCC)OC(=O)[C@H](CC(C)C)NC=O` [ORLISTAT], which IC50 [2] is on record?
**A.** The IC50 was greater than 100 µM.

**Q.** Which IC50 (Fatty acid synthase [3]) does the source give for `CCC[C@@H]1C(=O)O[C@H]1C(=O)NCCC[C@H](NC(=O)[C@H](C)NC(=O)OCc1ccccc1)C(=O)OCc1ccccc1` here?
**A.** Its IC50 is 0.16 to 4 µM.

**Q.** Which IC50 (Fatty acid synthase [1]) does the source give for `CCCCCC[C@@H]1C(=O)O[C@H]1C(=O)NCCCC[C@H](NC(=O)[C@H](C)NC(=O)c1ccc(Br)cc1)C(=O)OCc1ccccc1` here?
**A.** The IC50 was 4.81 µM.

**Q.** With `CCCCCC[C@@]1(C)C(=O)O[C@@H]1C(=O)NCCCC[C@H](NC(=O)[C@H](C)NC(=O)OCc1ccccc1)C(=O)OCc1ccccc1` as the compound, how does the IC50 (Fatty acid synthase [1]) read?
**A.** The IC50 was 3.11 µM.

**Q.** What does the source list for `CCCCCC[C@]1(C)C(=O)O[C@H]1C(=O)NCCCC[C@H](NC(=O)[C@H](C)NC(=O)OCc1ccccc1)C(=O)OCc1ccccc1`?
**A.** t1/2 [4]: 70 min; IC50 (Fatty acid synthase [1]): 2.61 µM; t1/2 [5]: 120 min

**Q.** Which results are given for `C#Cc1ccc(COC(=O)[C@H](C)NC(=O)[C@H](CCCCNC(=O)[C@@H]2OC(=O)[C@H]2CCCCCC)NC(=O)OCc2ccccc2)cc1`?
**A.** IC50 (Fatty acid synthase [1]): 3.98 µM; IC50 [2]: 0.26 µM

**Q.** With `CCCCCC[C@@H]1C(=O)O[C@H]1C(=O)NCCCC[C@H](NC(=O)OCc1ccccc1)C(=O)N[C@@H](C)C(=O)OCc1ccccc1` as the compound, how does the t1/2 [4] read?
**A.** The t1/2 was 20 min.

**Q.** And the IC50 (HeLa)?
**A.** Its IC50 is 45.8 µM.

**Q.** And the IC50 (Fatty acid synthase [1])?
**A.** Its IC50 is 1.5 µM.

**Q.** And the t1/2 [5]?
**A.** The t1/2 was less than 3 min.

**Q.** And the IC50 [2]?
**A.** Its IC50 is 0.37 µM.

**Q.** And the inhibition (Fatty acid synthase [6])?
**A.** The inhibition was “Dose-dependent effect”.

**Q.** For `CC(C)C[C@@H]1C(=O)O[C@H]1C(=O)NCCC[C@H](NC(=O)[C@H](C)NC(=O)OCc1ccccc1)C(=O)OCc1ccccc1`, which IC50 (Fatty acid synthase [3]) is on record?
**A.** The IC50 was 0.16 to 4 µM.
